In ChEMBL document CHEMBL3997810, “A Novel Potent Anticancer Compound Optimized from a Natural Oridonin Scaffold Induces Apoptosis and Cell Cycle Arrest through the Mitochondrial Pathway” (J Med Chem, 2017):
Active and inactive are the calls of the source. The rule behind the calls is not given here.

What was measured:
Mus musculus = experiment: Toxicity in Balb/c nude mouse xenografted with human MCF7 cells assessed as morphological changes in spleen at 20 mg/kg/day, iv for 4 weeks by hematoxylin and eosin staining based microscopic method; assay type: organism-based; settings: in vivo, 672 h
Summary of the method: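 Male BALB/c nude mice aged six weeks received 1 × 10^6 MCF-7 cells subcutaneously in the right flank. After 7 d they were randomized and dosed 20 mg/kg iv once daily in 10% DMF/2% poloxamer/88% saline; saline control. Heart, liver, spleen, lung and kidney were fixed in 4% paraformaldehyde, paraffin-embedded, sectioned at 5 μm, H&E stained and examined microscopically.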

Bel-7402 [1] = experiment: Cell cycle arrest in human Bel7402 cells assessed as accumulation at G1 phase at 1 uM after 48 hrs by propidium iodide staining based flow cytometry (reference value: 34.61%); assay type: functional
MCF7 [2] = experiment: Induction of mitochondrial membrane potential depolarization in human MCF7 cells assessed as ratio of red fluorescence to green fluorescence at 1 uM after 36 hrs by JC1 staining based fluorescence microscopic method (reference value: 1.433); assay type: functional
Summary of the method: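 MCF-7 cells were treated with 0, 0.25, 0.5 or 1 μM for 36 h and loaded with 10 μg/mL JC-1 for 30 min at 37 °C, then washed in PBS. Monomers were read at ex 490/em 535 nm and aggregates at ex 525/em 600 nm, by plate reader or fluorescence microscopy. The red/green ratio came from 10,000 cells per group, in triplicate, mean ± SD.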

MCF7 [3] = experiment: Induction of apoptosis in human MCF7 cells assessed as late apoptotic cells at 0.5 uM after 24 hrs by Annexin-V FITC/propidium iodide staining based flow cytometry (reference value: 0.255%); assay type: functional
MCF7 [4] = experiment: Induction of ROS generation in human MCF7 cells at 1 uM after 36 hrs in presence of ROS scavenger NAC by DCF-DA staining based flow cytometry; assay type: functional, cell-based
Summary of the method: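 MCF-7 cells exposed to 0–1 μM compound for 36 h, with DMSO as control; one arm pre-incubated with 2.5 mM NAC. Cells then loaded with DCF-DA at 37 °C for 15 min, harvested and resuspended in PBS. Fraction of DCF-positive cells measured by flow cytometry at Ex 480/Em 525 nm.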

MCF7 [5] = experiment: Cell cycle arrest in human MCF7 cells assessed as accumulation at G2/M phase at 1 uM after 48 hrs by propidium iodide staining based flow cytometry (reference value: 13.05%); assay type: functional
Summary of the method: (§1)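 MCF-7 cells, 5 × 10^4 per well, seeded overnight, then exposed to 0.125–1 μM compound, or DMSO, for 48 h. Ethanol-fixed (70%, −20 °C, 12 h) and stained with PI/RNase at 37 °C for 30 min. Phase distribution determined by flow cytometry.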

MCF7 [6] = experiment: Downregulation of cdc2 protein expression in human MCF7 cells after 48 hrs by Western blot method; assay type: functional, cell-based
Summary of the method: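 MCF-7 cells exposed to 0–1 μM compound for 48 h, then lysed on ice. Lysate (20 μg protein) run on 8–12% SDS-PAGE and transferred to PVDF. Probed overnight at 4 °C with primary antibodies, then fluorescent secondaries. Band densities normalized to β-actin. Mean ± SD of three independent experiments.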

MCF7 [7] = experiment: Induction of apoptosis in human MCF7 cells assessed as increase in caspase-9 protein expression up to 1 uM after 48 hrs by Western blot method; assay type: functional, cell-based
Summary of the method: (§2)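 MCF-7 cells were treated at 0, 0.125, 0.25, 0.5 or 1 μM for 48 h, washed in ice-cold PBS and lysed on ice for 20 min. Lysates were spun at 13,000 g, 4 °C. 20 μg protein was run on SDS-PAGE and blotted to PVDF, probed overnight at 4 °C with primary antibodies, then with fluorescent secondary antibodies. Band density was expressed relative to β-actin; three independent experiments.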

MCF7 [8] = experiment: Induction of apoptosis in human MCF7 cells assessed as live cells at 1 uM after 24 hrs by Annexin-V FITC/propidium iodide staining based flow cytometry (reference value: 97%); assay type: functional
NCI-H460 = experiment: Antiproliferative activity against human NCI-H460 cells after 48 hrs by MTT assay; assay type: functional, cell-based; settings: NCI-H460, 48 h
Summary of the method: (§3)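 Colorimetric MTT assay. KB-3-1, NCI-H460 and Bel-7404 cells were seeded at 4000 cells/well; resistant KB/CP4, NCI-H460/MX20 and Bel-7404/CP20 were seeded at 7000 cells/well. Cells were pre-incubated 24 h at 37 °C, 5% CO2, then exposed to a compound concentration series for 48 h with DMSO ≤0.25%. Absorbance read at 570 nm. Quadruplicate wells, three repeats; means ± SD.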

MCF7 [9] = experiment: Cell cycle arrest in human MCF7 cells assessed as accumulation at G1 phase at 0.5 uM after 48 hrs by propidium iodide staining based flow cytometry (reference value: 49.77%); assay type: functional; summary of the method: as §1
MCF7 [10] = experiment: Cell cycle arrest in human MCF7 cells assessed as accumulation at S phase at 1 uM after 48 hrs by propidium iodide staining based flow cytometry (reference value: 37.18%); assay type: functional; summary of the method: as §1
MCF7 [11] = experiment: Induction of apoptosis in human MCF7 cells assessed as early apoptotic cells at 0.25 uM after 24 hrs by Annexin-V FITC/propidium iodide staining based flow cytometry (reference value: 2.65%); assay type: functional
MCF7 [12] = experiment: Antiproliferative activity against human MCF7 cells after 72 hrs by MTT assay; assay type: functional, cell-based; settings: MCF7, 72 h
Summary of the method: (§4)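 MGC-803 and MCF-7 cells grown in DMEM (MCF-7 with 1× NEAA); Bel-7402 and K562 grown in RPMI 1640; all media with 10% FBS. Cells seeded at 3500/well, pre-incubated 24 h, then exposed to compounds in fresh medium (DMSO ≤0.25%) for 72 h at 37 °C. MTT read-out at 570 nm. Quadruplicate wells, repeated three times; means ± SD (n = 3).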

[13] = Antiproliferative activity against human NCI-H460/MX20 cells after 48 hrs by MTT assay; assay type: functional, cell-based; settings: NCI-H460/MX20, 48 h; summary of the method: as §3
Bel-7402 [14] = experiment: Antiproliferative activity against human Bel7402 cells after 72 hrs by MTT assay; assay type: functional, cell-based; settings: Bel-7402, 72 h; summary of the method: as §4
Bel-7402 [15] = experiment: Cell cycle arrest in human Bel7402 cells assessed as accumulation at S phase at 4 uM after 48 hrs by propidium iodide staining based flow cytometry (reference value: 8.78%); assay type: functional
MCF7 [16] = experiment: Cell cycle arrest in human MCF7 cells assessed as accumulation at G2/M phase at 0.125 uM after 48 hrs by propidium iodide staining based flow cytometry (reference value: 13.05%); assay type: functional; summary of the method: as §1
MCF7 [17] = experiment: Induction of apoptosis in human MCF7 cells assessed as increase in Bad protein expression at 0.5 to 1 uM after 48 hrs by Western blot method; assay type: functional, cell-based; summary of the method: as §2
BEL-7404 tumor cell line = experiment: Antiproliferative activity against human Bel7404 cells after 48 hrs by MTT assay; assay type: functional, cell-based; settings: BEL-7404, 48 h; summary of the method: as §3
[18] = Selectivity ratio of IC50 for human L02 cells to IC50 for human Bel7402 cells
Bel-7402 [19] = experiment: Cell cycle arrest in human Bel7402 cells assessed as accumulation at G2/M phase at 4 uM after 48 hrs by propidium iodide staining based flow cytometry (reference value: 56.61%); assay type: functional
MCF7 [20] = experiment: Induction of apoptosis in human MCF7 cells assessed as late apoptotic cells at 0.25 uM after 24 hrs by Annexin-V FITC/propidium iodide staining based flow cytometry (reference value: 0.255%); assay type: functional

C=C1C(=O)[C@]23[C@H](OC(=O)/C=C/c4ccccc4)[C@H]1CC[C@H]2[C@]12C=CCC(C)(C)[C@H]1[C@H](O)[C@]3(O)OC2
Activity (Mus musculus): Non-Toxic | Activity (Bel-7402 [1]): 32.12% | Ratio (MCF7 [2]): 0.385 | Activity (MCF7 [3]): 30.2% | Activity (MCF7 [4]): inactive | Activity (MCF7 [5]): 34.23% | Activity (MCF7 [6]): Dose-dependent effect | Activity (MCF7 [7]): Active | Activity (MCF7 [8]): 31.2% | IC50 (NCI-H460): 2620 nM | Activity (MCF7 [9]): 43.87% | Activity (MCF7 [10]): 30.01% | Activity (MCF7 [11]): 8.29% | IC50 (MCF7 [12]): 80 nM | IC50 [13]: 13600 nM | IC50 (Bel-7402 [14]): 1030 nM | Activity (Bel-7402 [15]): 9.55% | Activity (MCF7 [16]): 16.83% | Activity (MCF7 [17]): Active | IC50 (BEL-7404 tumor cell line): 5940 nM | Ratio IC50 [18]: 4.07 | Activity (Bel-7402 [19]): 63.11% | Activity (MCF7 [20]): 19.6%
